Results: article PMC3278212 (Bioorganic & medicinal chemistry letters, 2012)

Tests used:
MT-2 human T-cells = test: Cytotoxicity: inhibition of MT-2 cell growth, MTT; format: cell-based; conditions: MT-2 cells
Method in brief: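 Run alongside the HIV-1 IIIB protection assay in MT-2 human T-cells, with the MTT colorimetric method as read-out. CC50 is the concentration that inhibits MT-2 cell growth by 50%, obtained at the same time as the EC50 for protection of infected cells.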

IIIB strain of HIV-1 = format: cell-based; conditions: HIV-1 IIIB, MT-2 cells

Compound	cytotoxicity (MT-2 human T-cells)	anti-viral activity below CC50 level (IIIB strain of HIV-1)
COc1nc(Nc2ccc(C#N)c(OCC=C(C)C)c2)nc(OCCOc2nc(Nc3ccc(C#N)c(OCC=C(C)C)c3)nc(OC)n2)n1 [Compound 6a]	20 to 40 µM	
COc1nc(Nc2ccc(C#N)c(OCC=C(C)C)c2)nc(OCCCOc2nc(Nc3ccc(C#N)c(OCC=C(C)C)c3)nc(OC)n2)n1 [Compound 6b]	20 to 40 µM	
COc1nc(NCCNc2nc(Nc3ccc(C#N)c(OCC=C(C)C)c3)nc(OC)n2)nc(Nc2ccc(C#N)c(OCC=C(C)C)c2)n1 [Compound 6e]		did not show anti-viral activity below their CC50 levels
COc1nc(NCCCNc2nc(Nc3ccc(C#N)c(OCC=C(C)C)c3)nc(OC)n2)nc(Nc2ccc(C#N)c(OCC=C(C)C)c2)n1 [Compound 6f]		did not show anti-viral activity below their CC50 levels
